Published values pooled from the literature.
Compare with care: the assays were run in different laboratories.
PDE4D: 3',5'-cyclic-AMP phosphodiesterase 4D (PDE4D, Homo sapiens, UniProt Q08499)
MAPK7: Mitogen-activated protein kinase 7 (MAPK7, Homo sapiens, UniProt Q13164)
MTNR1B: Melatonin receptor type 1B (MTNR1B, Homo sapiens, UniProt P49286)

| SMILES | target | test | system | setting | measurement | result |
| --- | --- | --- | --- | --- | --- | --- |
| CCN(CC)CCCC[C@H](NC(=O)[C@H](CC(C)C)NC(=O)[C@H](C)NC(=O)[C@H](Cc1ccccc1)NC(=O)c1ccc(C(C)(C)C)cc1)C(=O)N[C@@H](CO)C(=O)OC | Bromodomain adjacent to zinc finger domain protein 1A (BAZ1A, Homo sapiens, UniProt Q9NRL2) | thermal stability, DSF |  | 25 µM | ΔTm | -1.44 °C |
| Nc1ncc(-c2nc(N3CCOCC3)nc(N3CCOCC3)n2)c(C(F)F)n1 | PDE4D | enzyme activity, inhibitor |  | 10 µM | remaining activity | 75% |
| Cc1nn(C)cc1-c1nc2c(N3CCN(Cc4ccc(Cl)cc4)CC3)c(Cl)cnc2[nH]1 | MAPK7 | binding, competition with immobilised ligand |  | 1 µM | remaining binding | 100% |
| COc1ccc2cccc(C(CO)CNC(=O)CF)c2c1 (stereo not shown) | MTNR1B | β-arrestin recruitment, agonist | MT2 | 90 min | Emax | 101% |
| O=C(O)CC(O)(CC(=O)O)C(=O)O | PDE4D | enzyme activity, inhibitor, radiometric |  | 5 µM | inhibition | 16.6% |
| COc1ncccc1-c1cnn2ccc(N3CCN(C(=O)OC(C)C)CC3)nc12 | MAPK7 | binding, competition with immobilised ligand |  | 1 µM | remaining binding | 100% |
| CC1(C)[C@@H](O[C@H]2O[C@H](C(=O)O)[C@@H](O)[C@H](O)[C@H]2O[C@@H]2O[C@H](C(=O)O)[C@@H](O)[C@H](O)[C@H]2O)CC[C@]2(C)[C@H]3C(=O)C=C4[C@@H]5C[C@@](C)(C(=O)O)CC[C@]5(C)CC[C@@]4(C)[C@]3(C)CC[C@@H]12 | PDE4D | enzyme activity, inhibitor, radiometric |  | 50 µM | inhibition | 10.9% |
| CC[C@H](C)[C@@H]1NC(=O)[C@@H]2CSSC[C@H](NC(=O)[C@@H](NC(=O)CN)[C@@H](C)O)C(=O)N[C@@H](CC(N)=O)C(=O)N[C@@H]([C@@H](C)O)C(=O)N3CCC[C@H]3C(=O)NCC(=O)N[C@H]3CSSC[C@H](NC(=O)[C@H](CCSC)NC(=O)[C@H](CC(C)C)NC(=O)[C@H](CCCNC(=N)N)NC(=O)CNC(=O)CNC(=O)[C@H](CC(=O)O)NC1=O)C(=O)NCC(=O)N[C@@H](CCC(=O)O)C(=O)N[C@@H]([C@@H](C)O)C(=O)N[C@H](C(=O)N[C@H](C(=O)NCC(=O)O)C(C)C)CSSC[C@H](NC(=O)[C@H]([C@@H](C)O)NC3=O)C(=O)N[C@@H](CO)C(=O)N[C@@H](Cc1c[nH]c3ccccc13)C(=O)N1CCC[C@H]1C(=O)N[C@@H](C(C)C)C(=O)N2 | Prothrombin (F2, Homo sapiens, UniProt P00734) | binding, SPR |  |  | koff | ~0.001 s⁻¹ |
| C[C@@]12C[C@@]3(O)O[C@@H](O1)[C@]1(COC(=O)c4ccccc4)[C@H]3C[C@@]12O[C@@H]1O[C@H](CO)[C@@H](O)[C@H](O)[C@H]1O | PDE4D | enzyme activity, inhibitor, radiometric |  | 50 µM | inhibition | 2.88% |
| COc1ccc2[nH]cc(CCNC(=O)CI)c2c1 | MTNR1B | GTPγS binding, agonist, radiometric |  | cell membranes | Emax | 123% |
